The test system of assay [1] is K562. The experiment in a line: Antiproliferative activity against human K562 cell line. It counts as functional, cell-based.
The target in assay [2] is Tubulin (Sus scrofa, UniProt P02554+P02550). As to the kind of experiment: Inhibition of tubulin polymerization in porcine brain.
Assay [3] can be described thus: Cell cycle arrest in KB/HeLa cells by accumulation at G2/M phase at 1 nM. It counts as functional, cell-based. Particulars: Homo sapiens. A digest of the protocol:
(§1)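 Subconfluent KB/HeLa cells were treated with a concentration series for 24 h at 37 °C, then detached and fixed in 70% ethanol. DNA was stained with propidium iodide alongside RNase digestion and measured by flow cytometry. Phase fractions came from cell-cycle modelling software, and IC50 from nonlinear regression.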

Assay [4] can be described thus: Cell cycle arrest in KB/HeLa cells by accumulation at S phase at 31.6 nM. Type of assay: functional, cell-based. The settings on record: Homo sapiens. The gist of the method: as §1
Assay [5] can be described thus: Cell cycle arrest in KB/HeLa cells by accumulation at G1 phase at 3.16 nM. Type of assay: functional, cell-based. The settings on record: Homo sapiens. The gist of the method:
as §1

Assay [6] in a line: Antiproliferative activity against KB/HeLa cells by XTT assay after 48 hrs. It counts as functional, cell-based. The settings on record: Homo sapiens. A digest of the protocol:
(§2)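 Tumour cell lines were seeded at 1 × 10^3 to 8 × 10^4 cells/well for logarithmic growth and exposed to a concentration series for 48 h. Proliferation was read as cellular metabolic activity by XTT. IC50 came from dose-response curves by nonlinear regression, with at least two replicates.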
Background: Tetrazolium assays rely on reduction of a dye to a coloured formazan, in cell work by metabolically active cells.

The nature of assay [7]: Cell cycle arrest in KB/HeLa cells by accumulation at S phase at 10 nM. Type of assay: functional, cell-based. The settings on record: Homo sapiens. The gist of the method:
as §1

A short description of assay [8]: Cell cycle arrest in KB/HeLa cells by accumulation at G2/M phase at 100 nM. It counts as functional, cell-based. Particulars: Homo sapiens. A digest of the protocol: as §1
The nature of assay [9]: Cell cycle arrest in KB/HeLa cells by accumulation at G1 phase at 0.3 nM. Type of assay: functional, cell-based. The settings on record: Homo sapiens. A digest of the protocol:
as §1

Assay [10] in a line: Cell cycle arrest in KB/HeLa cells by accumulation at G2/M phase at 316 nM. It counts as functional, cell-based. The settings on record: Homo sapiens. A digest of the protocol: as §1
Assay [11] is described as follows: Cell cycle arrest in KB/HeLa cells by accumulation at G1 phase at 10 nM. It counts as functional, cell-based. Particulars: Homo sapiens. The gist of the method: as §1
The nature of assay [12]: Cell cycle arrest in KB/HeLa cells by accumulation at G1 phase at 31.6 nM. Type of assay: functional, cell-based. The settings on record: Homo sapiens. The gist of the method: as §1
Assay [13] can be described thus: Cell cycle arrest in KB/HeLa cells by accumulation at G1 phase at 100 nM. Type of assay: functional, cell-based. Particulars: Homo sapiens. A digest of the protocol: as §1
Assay [14] can be described thus: Cell cycle arrest in KB/HeLa cells by accumulation at S phase at 3.16 nM. The settings on record: Homo sapiens. It counts as functional, cell-based. The gist of the method: as §1
Assay [15] can be described thus: Cell cycle arrest in KB/HeLa cells by accumulation at G1 phase at 316 nM. Particulars: Homo sapiens. Type of assay: functional, cell-based. The gist of the method: as §1
The test system of assay [16] is RKO. The experiment in a line: Antiproliferative activity against RKO cells with ectopic-induced p27kip1-expression by XTT assay after 48 hrs. The settings on record: Homo sapiens. It counts as functional, cell-based. The gist of the method: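 RKO colon adenocarcinoma cells carry an ecdysone-inducible p27kip1 vector. On day 1 they were plated with 3 µM ponasterone A (induced, 2 × 10^4 cells/well) or without it (not induced, 6 × 10^3 cells/well) and held 24 h at 37 °C. Compound or DMSO control was then added for 48 h at 37 °C, followed by a standard XTT read-out.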

A short description of assay [17]: Cell cycle arrest in KB/HeLa cells by accumulation at G2/M phase. It counts as functional, cell-based. Particulars: Homo sapiens. A digest of the protocol: as §1
Assay [18] is described as follows: Cell cycle arrest in KB/HeLa cells by accumulation at S phase at 316 nM. It counts as functional, cell-based. Particulars: Homo sapiens. A digest of the protocol:
as §1

Assay [19] is described as follows: Cell cycle arrest in KB/HeLa cells by accumulation at S phase at 0.3 nM. It counts as functional, cell-based. The settings on record: Homo sapiens. The gist of the method:
as §1

Assay [20] in a line: Cell cycle arrest in KB/HeLa cells by accumulation at G2/M phase at 10 nM. It counts as functional, cell-based. Particulars: Homo sapiens. A digest of the protocol:
as §1

Assay [21] is described as follows: Cell cycle arrest in KB/HeLa cells by accumulation at G2/M phase at 0.3 nM. Type of assay: functional, cell-based. Particulars: Homo sapiens. The gist of the method: as §1
A short description of assay [22]: Cell cycle arrest in KB/HeLa cells by accumulation at G1 phase at 1 nM. Type of assay: functional, cell-based. Particulars: Homo sapiens. The gist of the method: as §1
Assay [23] can be described thus: Cell cycle arrest in KB/HeLa cells by accumulation at G2/M phase at 31.6 nM. Type of assay: functional, cell-based. The settings on record: Homo sapiens. A digest of the protocol:
as §1

The nature of assay [24]: Cell cycle arrest in KB/HeLa cells by accumulation at S phase at 100 nM. It counts as functional, cell-based. Particulars: Homo sapiens. A digest of the protocol:
as §1

A short description of assay [25]: Cell cycle arrest in KB/HeLa cells by accumulation at S phase at 1 nM. It counts as functional, cell-based. Particulars: Homo sapiens. A digest of the protocol:
as §1

Assay [26] relates to P388. The experiment in a line: Antiproliferative activity against P388 ADR cells by XTT assay after 48 hrs. Type of assay: functional, cell-based. Particulars: Mus musculus, P388, 48 h. A digest of the protocol: as §2
Assay [27] deals with MDR. As to the kind of experiment: Antiproliferative activity against LT12 MDR cells by XTT assay after 48 hrs. Particulars: Rattus norvegicus. It counts as functional, cell-based. A digest of the protocol: as §2
The test system of assay [28] is L1210. As to the kind of experiment: Antiproliferative activity against L1210 VCR cells by XTT assay after 48 hrs. It counts as functional, cell-based. Particulars: Mus musculus, L1210, 48 h. The gist of the method:
as §2

Assay [29] is described as follows: Cell cycle arrest in KB/HeLa cells by accumulation at G2/M phase at 3.16 nM. It counts as functional, cell-based. The settings on record: Homo sapiens.
For assay [30], the system named is P388. As to the kind of experiment: Antiproliferative activity against P388 cells by XTT assay after 48 hrs. It counts as functional, cell-based. Particulars: Mus musculus, P388, 48 h. A digest of the protocol:
as §2

The test system of assay [31] is L1210. The experiment in a line: Antiproliferative activity against L1210 cells by XTT assay after 48 hrs. Type of assay: functional, cell-based. Particulars: Mus musculus, L1210, 48 h. A digest of the protocol: as §2
Assay [32] is described as follows: cells. The settings on record: Rattus norvegicus, LT12, 48 h.

Consider 15 molecules from ChEMBL document CHEMBL1138222, “9-Benzylidene-naphtho[2,3-b]thiophen-4-ones as novel antimicrotubule agents-synthesis, antiproliferative activity, and inhibition of tubulin polymerization” (J Med Chem, 2006).

Regarding `COc1ccc(CC(=O)Oc2c3ccccc3cc3sccc23)cc1`, the IC50 in [1] is 15 µM; in assay [2], > 10 µM.

Consider `COc1ccc(/C=C2/c3ccccc3C(=O)c3ccsc32)cc1O`, for which the IC50 in assay [1] stood at 0.23 µM; in assay [2], 1.4 µM.

The molecule `O=C1c2ccccc2/C(=C/c2cc(Br)c(O)c(Br)c2)c2sccc21` returned an IC50 in [1] of 6.69 µM.

As for `O=C1c2ccccc2/C(=C/c2ccc(O)c(O)c2)c2sccc21`, in assay [1], the IC50 stood at 0.27 µM.

For the molecule `COc1ccc(CCC(=O)Oc2c3ccccc3cc3sccc23)cc1`, in assay [1], the IC50 is > 90 µM.

Regarding `COc1cc2c(c(OC)c1OC)-c1ccc(OC)c(=O)cc1[C@@H](NC(C)=O)CC2` [COLCHICINE], the Activity in assay [3] worked out at 10%; in assay [4], 11.9%; in assay [5], 64.3%; in assay [7] it was 35.7%; in assay [8], 94.7%; in assay [9] it was 63.3%. The Activity came out at 94.5% in assay [10]; 32.2% in [11]; 0.5% in assay [12]; 0.3% in assay [13]; 25.1% in assay [14]; 0.3% in assay [15]. In addition, the Activity stood at 5.2% in [18]; 26.6% in assay [19]; 32.1% in assay [20]; 10.1% in [21]; 64.7% in assay [22]; 87.6% in assay [23]. Moreover, the Activity in assay [24] came to 5.1%; in [25] it was 25.4%. Moreover, the IC50 is 0.03 µM in assay [6] and > 10 µM in [16]. This molecule showed an EC50 in assay [17] of 0.014 µM.

For `COc1ccc(/C=C2/c3ccccc3C(=O)c3ccsc32)cc1`, the IC50 was found to be 0.44 µM in [1] and 3.3 µM in assay [2].

Molecule `c1ccc(COc2c3ccccc3cc3sccc23)cc1` showed an IC50 in assay [1] of 2.38 µM.

Regarding `CC(=O)O[C@H]1C(=O)[C@@]2(C)[C@H]([C@H](OC(=O)c3ccccc3)[C@]3(O)C[C@H](OC(=O)[C@H](O)[C@@H](NC(=O)c4ccccc4)c4ccccc4)C(C)=C1C3(C)C)[C@]1(OC(C)=O)CO[C@@H]1C[C@@H]2O` [PACLITAXEL], the Activity in assay [3] came to 10.1%; in assay [4], 49.9%; in [5] it was 63.6%; in assay [7], 26.6%; in assay [8] it was 87.8%; in [10], 90.8%. Moreover, the Activity is 64.8% in assay [11]; 31.1% in assay [12]; 1.2% in [13]; 27% in assay [14]; 0.3% in assay [15]; 8.9% in assay [18]. Besides, the Activity worked out at 8.5% in assay [20]; 63.2% in assay [22]; 9.4% in [29]; 19% in assay [23]; 11% in assay [24]; 26.7% in assay [25]. Moreover, the IC50 in assay [26] was > 5 µM; in assay [6] it was 0.01 µM; in [16], > 3 µM; in assay [27] it was 0.4 µM; in assay [28], > 5 µM; in assay [30], 0.04 µM. Besides, a half-maximal response in assay [17] (EC50) required 0.049 µM.

Turning to `COC(=O)Nc1nc2cc(C(=O)c3cccs3)ccc2[nH]1` [NOCODAZOLE], the Activity in [3] turned out to be 11.1%; in [4], 25.7%; in [5], 64.6%; in assay [7] it was 25.7%; in assay [8] it was 51.4%; in assay [10], 93.2%. Moreover, the Activity in assay [11] stood at 64.2%; in assay [12], 64.4%; in [13], 22.3%; in [14], 24.8%; in assay [15], 0.9%; in assay [18] it was 6%. Besides, the Activity in assay [20] was 10%; in assay [22], 65.2%; in [29], 10.6%; in assay [23], 9.9%; in assay [24] it was 26.1%; in assay [25] it was 23.6%. The IC50 in assay [26] is 0.17 µM; in assay [31] it was 0.05 µM; in assay [6] it was 0.14 µM; in [32] it was 0.04 µM; in [16] it was > 10 µM; in [27], 0.07 µM. Also, the IC50 in assay [28] was 0.09 µM; in assay [30] it was 0.08 µM. The same molecule returned an EC50 in assay [17] of 0.091 µM.

As for `O=C1c2ccccc2Cc2sccc21`, the half-inhibitory concentration (IC50) in [1] was 7 µM.

As to `COc1cc(/C=C2/c3ccccc3C(=O)c3ccsc32)cc(OC)c1OC`, the IC50 stood at 0.6 µM in assay [1] and 7.4 µM in [2].

Consider `O=[N+]([O-])c1ccc(COc2c3ccccc3cc3sccc23)cc1`, for which, in assay [1], the IC50 was found to be 3.13 µM.

For `COc1ccc(/C=C2/c3ccccc3C(=O)c3ccsc32)c(O)c1`, the IC50 in [1] is 0.23 µM; in assay [2], 0.77 µM.

As to `O=C1c2ccccc2/C(=C/c2cccs2)c2sccc21`, the 50% inhibitory concentration (IC50) was 0.39 µM in assay [1] and 1.34 µM in assay [2].

What is called IC50 is the concentration at which inhibition is half-maximal. High values mean weaker potency in that assay, low ones greater potency in that assay. As a reminder, the EC50 is the midpoint of the concentration-response curve.
